Experiment [1] addresses Opioid receptors; mu and delta (Mus musculus) (UniProt P42866+P32300). The experiment in a line: In vivo antinociceptive activity was determined upon subcutaneous administration in the mouse paraphenylquinone writhing test. Format: functional, organism-based. In short, it runs like this: (§1)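 Male ICR mice weighing 20-30 g, each animal tested only once. Drugs were given subcutaneously at a minimum of 3 doses, with 6-10 mice per dose. Assay procedures followed earlier published methods and their modifications.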

The nature of experiment [2]: In vivo antinociceptive activity was determined upon subcutaneous administration in the mouse tail-flick test. Format: functional. The conditions noted are these: sc. In short, it runs like this:
as §1
In general terms: Hot-plate and tail-flick tests time the reaction to a heat stimulus.

Experiment [3] deals with Delta-type opioid receptor (Rattus norvegicus, UniProt P33533). The experiment in a line: In vitro binding affinity at opioid receptor delta 1 was determined in C6 rat glioma cells using [3H]Ile5,6 deltorphin II. The format is cell-based.
Sequence of Delta-type opioid receptor (P33533 whole entry): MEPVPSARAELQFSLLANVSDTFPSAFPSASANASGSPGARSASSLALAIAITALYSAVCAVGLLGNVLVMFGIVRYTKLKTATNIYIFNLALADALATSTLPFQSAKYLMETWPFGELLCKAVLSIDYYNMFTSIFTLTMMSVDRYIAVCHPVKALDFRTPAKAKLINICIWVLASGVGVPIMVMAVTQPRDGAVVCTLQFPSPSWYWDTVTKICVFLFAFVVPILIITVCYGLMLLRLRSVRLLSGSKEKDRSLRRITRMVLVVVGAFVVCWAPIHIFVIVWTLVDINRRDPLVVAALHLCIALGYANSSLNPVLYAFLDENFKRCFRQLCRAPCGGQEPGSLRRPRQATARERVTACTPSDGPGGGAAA
Experiment [4] has as its target Mu-type opioid receptor (Rattus norvegicus, UniProt P33535). The experiment in a line: In vitro binding affinity at opioid receptor mu 1 was determined in C6 rat glioma cells using [3H]DAMGO. The format is cell-based.
A short description of experiment [5]: Selectivity ratio was determined. Details: reference not given here.
The target in experiment [6] is Kappa-type opioid receptor (Homo sapiens, UniProt P41145). The experiment in a line: biochemical. Format: cell-based, CHO.
Sequence of Kappa-type opioid receptor (P41145 whole entry): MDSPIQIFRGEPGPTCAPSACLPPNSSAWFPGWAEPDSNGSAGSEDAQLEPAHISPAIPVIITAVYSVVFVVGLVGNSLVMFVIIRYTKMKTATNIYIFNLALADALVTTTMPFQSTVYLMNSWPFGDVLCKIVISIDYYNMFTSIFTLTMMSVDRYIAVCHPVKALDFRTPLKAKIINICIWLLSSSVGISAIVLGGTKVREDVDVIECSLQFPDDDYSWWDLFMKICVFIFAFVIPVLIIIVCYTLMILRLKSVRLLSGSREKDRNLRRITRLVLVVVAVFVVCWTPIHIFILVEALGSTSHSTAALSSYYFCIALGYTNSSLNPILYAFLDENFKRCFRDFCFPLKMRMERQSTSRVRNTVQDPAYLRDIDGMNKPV

One may read the ED50 as the dose that gives a 50% effect, or the effect in half of the subjects. As usually defined, the Ki is a measure of affinity in units of concentration, obtained from inhibition or displacement.

The structures appear in SMILES notation. Values joined by “and” are separate entries in the source; they are usually repeats but may differ in a detail not shown here. Equal values may be shown once.

Sequence of Mu-type opioid receptor (P33535 whole entry): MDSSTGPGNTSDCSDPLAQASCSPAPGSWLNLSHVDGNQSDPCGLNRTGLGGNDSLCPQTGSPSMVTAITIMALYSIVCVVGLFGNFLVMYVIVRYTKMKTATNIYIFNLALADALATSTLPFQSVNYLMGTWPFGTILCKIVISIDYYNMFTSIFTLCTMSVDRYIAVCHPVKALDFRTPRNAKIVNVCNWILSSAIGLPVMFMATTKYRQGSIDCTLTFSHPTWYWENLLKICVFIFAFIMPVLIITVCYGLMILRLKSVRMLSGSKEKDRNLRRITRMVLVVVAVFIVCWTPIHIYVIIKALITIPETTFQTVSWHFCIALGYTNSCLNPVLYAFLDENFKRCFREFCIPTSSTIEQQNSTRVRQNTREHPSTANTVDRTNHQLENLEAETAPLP
Sequence of Opioid receptors; mu and delta (Mus musculus) (P32300 whole entry, looked up): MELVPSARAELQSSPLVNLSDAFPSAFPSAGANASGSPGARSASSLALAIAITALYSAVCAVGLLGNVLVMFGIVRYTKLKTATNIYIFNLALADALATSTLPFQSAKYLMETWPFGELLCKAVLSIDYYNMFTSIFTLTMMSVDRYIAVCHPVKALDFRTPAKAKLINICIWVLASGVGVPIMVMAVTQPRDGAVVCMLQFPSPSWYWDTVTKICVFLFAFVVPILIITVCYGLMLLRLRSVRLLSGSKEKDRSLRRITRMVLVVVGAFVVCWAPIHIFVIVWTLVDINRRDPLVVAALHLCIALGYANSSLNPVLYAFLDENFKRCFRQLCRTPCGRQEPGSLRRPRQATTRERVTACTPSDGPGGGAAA
Sequence of Opioid receptors; mu and delta (Mus musculus) (P42866 whole entry, looked up): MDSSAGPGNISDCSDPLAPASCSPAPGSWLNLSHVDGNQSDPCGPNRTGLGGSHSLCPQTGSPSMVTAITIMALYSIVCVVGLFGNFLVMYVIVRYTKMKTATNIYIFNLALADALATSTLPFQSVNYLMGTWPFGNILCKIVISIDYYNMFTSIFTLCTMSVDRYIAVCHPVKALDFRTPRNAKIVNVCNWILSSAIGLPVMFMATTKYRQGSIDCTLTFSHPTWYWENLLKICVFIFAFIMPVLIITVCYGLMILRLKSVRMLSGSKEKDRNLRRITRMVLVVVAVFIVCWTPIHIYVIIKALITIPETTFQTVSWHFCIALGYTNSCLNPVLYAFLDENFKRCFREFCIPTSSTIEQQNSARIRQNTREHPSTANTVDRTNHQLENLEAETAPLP

On to `CCCN1CC[C@]23c4c5ccc(O)c4O[C@H]2C(=O)CC[C@@]3(OCCCc2ccccc2)[C@H]1C5`, for which the ED50 in experiment [1] turned out to be 0.9 µg/kg; in experiment [2], 2 µg/kg. The inhibition constant Ki in experiment [3] worked out at 0.93 nM; in experiment [4], 0.09 nM; in experiment [6] it was 0.37 nM. In experiment [5], the Ratio is 4.11 and 10.3.
On to `CO[C@@]12CCC(=O)[C@]3(C)Oc4c(O)ccc5c4[C@@]31CCN(C)[C@@H]2C5`, for which the 50% effective dose (ED50) in experiment [1] was determined as 9 µg/kg; in experiment [2] it was 30 µg/kg. Also, the Ki in experiment [3] was found to be 40.9 nM; in experiment [4], 0.023 nM; in experiment [6], 304 nM.
Regarding `O=C1CC[C@@]2(OCCCc3ccccc3)[C@H]3Cc4ccc(O)c5c4[C@@]2(CCN3CC2CCCO2)[C@H]1O5` (stereo partly specified), the ED50 in experiment [1] was 2 µg/kg; in experiment [2], 7 µg/kg. In addition, the figures for the inhibition constant Ki in experiment [3], in experiment [4] and in experiment [6] were 0.09 nM, 0.2 nM and 0.08 nM, respectively. The Ratio in experiment [5] was 0.4 and 0.45.
`COc1ccc2c3c1O[C@H]1C(=O)CC[C@@]4(OCCCc5ccccc5)[C@@H](C2)N(CC2CCCO2)CC[C@]314` (stereo partly specified) gave an ED50 in experiment [2] of 760 µg/kg. The inhibition constant (Ki) in experiment [3] was found to be 6.2 nM; in experiment [4] it was 3.8 nM; in experiment [6] it was 61.4 nM.
As to `C=CCN1CC[C@]23c4c5ccc(O)c4O[C@H]2C(=O)CC[C@@]3(OCCCc2ccccc2)[C@H]1C5`, in experiment [2], the 50% effect level (ED50) was put at a dose of 6 µg/kg. The Ki in experiment [3] amounted to 0.26 nM; in experiment [6], 0.11 nM.
Consider `O=C1CC[C@@]2(OCCCc3ccccc3)[C@H]3Cc4ccc(O)c5c4[C@@]2(CCN3CC2CC2)[C@H]1O5`, for which the ED50 in experiment [1] worked out at 6 µg/kg; in experiment [2], 3 µg/kg. Besides, the Ki in experiment [6] turned out to be 0.41 nM.
Consider `CN1CC[C@]23c4c5ccc(O)c4O[C@H]2[C@@H](O)C=C[C@H]3[C@H]1C5` [MORPHINE], for which the ED50 in experiment [1] is 400 µg/kg; in experiment [2] it was 1900 µg/kg.
As to `O=C1CC[C@@]2(OCCCc3ccccc3)[C@H]3Cc4ccc(O)c5c4[C@@]2(CCN3CC2CCC2)[C@H]1O5`, the ED50 in experiment [2] stood at 8 µg/kg. Further, the Ki in experiment [3] came to 0.46 nM; in experiment [4], 0.25 nM; in experiment [6] it was 0.49 nM. Besides, the Ratio in experiment [5] was 1.96 and 1.84.
In experiment [2], `O=C1CC[C@@]2(OCCCc3ccccc3)[C@H]3Cc4ccc(O)c5c4[C@@]2(CCN3CCc2ccccc2)[C@H]1O5` came in with a median effective dose (ED50) of 110 µg/kg.
The same measure, in the same setting: next, `COc1ccc2c3c1O[C@H]1C(=O)CC[C@@]4(OCCCc5ccccc5)[C@@H](C2)N(CCc2ccccc2)CC[C@]314`: 80 µg/kg.
